The results in this text go back to ChEMBL document CHEMBL2021913, “Synthesis and biological evaluation of some novel thiazole substituted benzotriazole derivatives” (2012).

As a reminder, the MIC is the lowest concentration that inhibits growth of the organism.

Converted amounts (≈) assume the structure as drawn. The source made the active and inactive calls. The rule behind the calls is not given here.

Holding throughout (assay type): functional
For assay [1], the system named is Candida albicans. Nature of the assay: Ratio of MFC99.9 to MIC90 for Candida albicans 3471 at 35 degC after 48 hrs by CLSI method based antimicrobial assay. In a few lines:
(§1)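 Broth microdilution following CLSI guidelines over 256 to 1 µg/mL. MIC90 is the lowest concentration completely inhibiting growth. For MFC, 0.1 mL from each tube spread on agar and CFU counted after 48 h at 35 °C; MFC is lowest concentration killing 99.9% of inoculum. MFC/MIC ratio calculated: […], ≤4 as fungicidal.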

In assay [2] the test system is Aspergillus niger. As to the kind of experiment: Ratio of MFC99.9 to MIC90 for Aspergillus niger 545 at 35 degC after 48 hrs by CLSI method based antimicrobial assay. In a few lines: as §1
Assay [3] deals with Escherichia coli. As to the kind of experiment: Antimicrobial activity against Escherichia coli 2109 at 128 ug/disc at 35 degC after 24 hrs by agar-well diffusion assay. In short, it runs like this:
(§2)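 Agar-well diffusion: 24 h bacterial cultures adjusted to 0.5 McFarland (1.5 × 10⁸ CFU/mL) and mixed into molten Mueller-Hinton agar before pouring. 6 mm wells punched and each filled with 50 µL of compound stock or control. Plates incubated 35 °C for 24 h. Zone of growth inhibition diameter measured with vernier caliper.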

Assay [4] concerns Pseudomonas aeruginosa. As to the kind of experiment: Antimicrobial activity against Pseudomonas aeruginosa 2036 at 35 degC after 18 to 24 hrs by NCCLS method based antimicrobial assay.
Assay [5] has as its system Aspergillus niger. Nature of the assay: Antimicrobial activity against Aspergillus niger 545 at 128 ug/disc at 37 degC after 24 to 72 hrs by agar-well diffusion assay. The following applies: read-out: DIZ. In short, it runs like this: (§3)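 Potato dextrose agar base plates overlaid with seeded agar cooled to 40 °C and inoculated with spores from 10-day cultures, final 1 × 10⁶ spores/mL. Compounds dissolved in DMSO at 128 µg/mL and applied on 6 mm filter-paper discs placed on chilled seeded medium. Nystatin positive control, DMSO negative control. Incubation 24–72 h at 37 °C. Inhibition zone diameter read by vernier caliper.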

In assay [6] the test system is Pseudomonas aeruginosa. Nature of the assay: Antimicrobial activity against Pseudomonas aeruginosa 2036 at 128 ug/disc at 35 degC after 24 hrs by agar-well diffusion assay. Particulars: Pseudomonas aeruginosa, 2036, 24 h; read-out: DIZ. In a few lines:
as §2

Assay [7] deals with Aspergillus niger. Nature of the assay: Antimicrobial activity against Aspergillus niger 545 at 35 degC after 48 hrs by CLSI method based antimicrobial assay. The following applies: Aspergillus niger, 545, 48 h. In short, it runs like this:
as §1

For assay [8], the system named is Candida albicans. Nature of the assay: Antimicrobial activity against Candida albicans 3471 at 128 ug/disc at 37 degC after 24 to 72 hrs by agar-well diffusion assay. Particulars: read-out: DIZ. In short, it runs like this: as §3
A general note: A growth-free zone around the sample is the usual read-out of agar diffusion tests.

Assay [9] has as its system Escherichia coli. Nature of the assay: Antimicrobial activity against Escherichia coli 2109 at 35 degC after 18 to 24 hrs by NCCLS method based antimicrobial assay.
Assay [10] relates to Bacillus subtilis. Nature of the assay: Antimicrobial activity against Bacillus subtilis 2250 at 35 degC after 18 to 24 hrs by NCCLS method based antimicrobial assay.
Assay [11] relates to Candida albicans. As to the kind of experiment: Antimicrobial activity against Candida albicans 3471 at 35 degC after 48 hrs by CLSI method based antimicrobial assay. Particulars: Candida albicans, 3471, 48 h. In short, it runs like this:
as §1

For assay [12], the system named is Staphylococcus aureus. As to the kind of experiment: Antimicrobial activity against Staphylococcus aureus 2079 at 128 ug/disc at 35 degC after 24 hrs by agar-well diffusion assay. Particulars: Staphylococcus aureus, 2079, 24 h; read-out: DIZ. In short, it runs like this:
as §2

The test system of assay [13] is Bacillus subtilis. As to the kind of experiment: Antimicrobial activity against Bacillus subtilis 2250 at 128 ug/disc at 35 degC after 24 hrs by agar-well diffusion assay. In a few lines: as §2
The test system of assay [14] is Staphylococcus aureus. Nature of the assay: Antimicrobial activity against Staphylococcus aureus 2079 at 35 degC after 18 to 24 hrs by NCCLS method based antimicrobial assay.

As for `O=[N+]([O-])c1ccc(/C(Cn2nnc3ccccc32)=N\Nc2nc(-c3ccc(F)cc3)cs2)cc1`, the Ratio with Candida albicans [1] and in the assay with Aspergillus niger [2] was 2 throughout. The “diameter of the inhibition zone (DIZ)” value in the assay on Escherichia coli [3] and with Bacillus subtilis [13] was “inactive” in each case. The minimal inhibitory concentration (MIC) with Pseudomonas aeruginosa [4] is 32 µg/mL (≈ 67.6 µM); against Aspergillus niger [7], 32 µg/mL (≈ 67.6 µM); in the assay on Candida albicans [11], 128 µg/mL (≈ 270 µM); against Staphylococcus aureus [14], 32 µg/mL (≈ 67.6 µM). In addition, the MBC in the assay with Pseudomonas aeruginosa [4] (read-out: MBC99.9) turned out to be 32 µg/mL (≈ 67.6 µM); in the assay on Staphylococcus aureus [14] (read-out: MBC99.9) it was 64 µg/mL (≈ 135 µM). Moreover, the zone of inhibition at 128 µg/disc with Aspergillus niger [5] stood at 17.8 mm; in the assay on Pseudomonas aeruginosa [6] it was 20.7 mm; with Candida albicans [8], 12.2 mm; in the assay on Staphylococcus aureus [12], 26.5 mm. Besides, the MFC in the assay with Aspergillus niger [7] (read-out: MFC99.9) came out at 64 µg/mL (≈ 135 µM); in the assay on Candida albicans [11] (read-out: MFC99.9), 256 µg/mL (≈ 541 µM). Also, the MBC99.9 result in the assay on Escherichia coli [9] and with Bacillus subtilis [10] was “inactive” in each case. For the same compound, the MIC entry in the assay with Escherichia coli [9] and in the assay on Bacillus subtilis [10] was “inactive” throughout.
